Measurements from ChEMBL document CHEMBL1649446, “Comparative antipneumococcal activities of sulopenem and other drugs” (2009).
≈ marks a conversion by molar mass, not a printed value.

Tests used:
Type in all cases: functional
Streptococcus pneumoniae [1] = experiment: Antimicrobial activity against Streptococcus pneumoniae isolate 24 by agar dilution method
Streptococcus pneumoniae [2] = experiment: Antimicrobial activity against Streptococcus pneumoniae isolate 3282 by agar dilution method
Streptococcus pneumoniae [3] = experiment: Antimicrobial activity against Streptococcus pneumoniae isolate 1384 by agar dilution method
Procedure, shortened: (§1)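 Agar dilution MIC on Mueller-Hinton agar with 5% sheep blood, inocula 10^4 CFU/spot; amoxicillin-clavulanate combined 1:2; S. pneumoniae ATCC 49619 quality control each run.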

Streptococcus pneumoniae [4] = experiment: Antimicrobial activity against Streptococcus pneumoniae isolate 3412 by agar dilution method; procedure, shortened: as §1
Streptococcus pneumoniae [5] = experiment: Antimicrobial activity against Streptococcus pneumoniae isolate 3455 by agar dilution method
Streptococcus pneumoniae [6] = experiment: Antimicrobial activity against Streptococcus pneumoniae 7 by time-kill analysis
Procedure, shortened: (§2)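 Time-kill in cation-adjusted Mueller-Hinton broth with 5% lysed horse blood; inocula 5 × 105 to 5 × 10^6 CFU/ml; drugs at MIC, 2× and 4× MIC; 35°C shaking water bath; viable counts at 0, 3, 6, 12, 24 h. Bactericidal = ≥3 log10 CFU/ml (99.9%) drop from original inoculum; 90%/99%/99.9% killing scored per strain.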

Streptococcus pneumoniae [7] = experiment: Antimicrobial activity against Streptococcus pneumoniae isolate 37 by agar dilution method; procedure, shortened: as §1
Streptococcus pneumoniae [8] = experiment: Antimicrobial activity against Streptococcus pneumoniae isolate 1424 by agar dilution method; procedure, shortened: as §1
Streptococcus pneumoniae [9] = experiment: Antimicrobial activity against Streptococcus pneumoniae isolate 1055 by agar dilution method
Streptococcus pneumoniae [10] = experiment: Antimicrobial activity against Streptococcus pneumoniae isolate 4747 by agar dilution method; procedure, shortened: as §1
Streptococcus pneumoniae [11] = experiment: Antimicrobial activity against Streptococcus pneumoniae isolate 1147 by agar dilution method; procedure, shortened: as §1
Streptococcus pneumoniae [12] = experiment: Antimicrobial activity against Streptococcus pneumoniae 2 by time-kill analysis; procedure, shortened: as §2
Streptococcus pneumoniae [13] = experiment: Antimicrobial activity against Streptococcus pneumoniae isolate 3263 by agar dilution method
Streptococcus pneumoniae [14] = experiment: Antimicrobial activity against Streptococcus pneumoniae 9 by time-kill analysis
Procedure, shortened: as §2, with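 “12 and” for “12,”, “if” for “=”, “reduction” for “drop”, “90% and 99%” for “90%/99%/99.9%”, “also scored.” for “scored per strain.”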

Streptococcus pneumoniae [15] = experiment: Antimicrobial activity against Streptococcus pneumoniae isolate 3458 by agar dilution method
Streptococcus pneumoniae [16] = experiment: Antimicrobial activity against Streptococcus pneumoniae isolate 1397 by agar dilution method; procedure, shortened: as §1
Streptococcus pneumoniae [17] = experiment: Antimicrobial activity against Streptococcus pneumoniae 19A by agar dilution method; procedure, shortened: as §1
Streptococcus pneumoniae [18] = experiment: Antimicrobial activity against Streptococcus pneumoniae 1 by time-kill analysis
Procedure, shortened: as §2, with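 “12 and” for “12,”, “if” for “=”, “reduction” for “drop”, “90% and 99%” for “90%/99%/99.9%”, “also scored.” for “scored per strain.”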

Streptococcus pneumoniae [19] = experiment: Antimicrobial activity against Streptococcus pneumoniae 6 by time-kill analysis; procedure, shortened: as §2
Streptococcus pneumoniae [20] = experiment: Antimicrobial activity against Streptococcus pneumoniae isolate 33 by agar dilution method; procedure, shortened: as §1
Streptococcus pneumoniae [21] = experiment: Antimicrobial activity against Streptococcus pneumoniae 8 by time-kill analysis; procedure, shortened: as §2
Streptococcus pneumoniae [22] = experiment: Antimicrobial activity against Streptococcus pneumoniae isolate 2880 by agar dilution method; procedure, shortened: as §1
Streptococcus pneumoniae [23] = experiment: Antimicrobial activity against Streptococcus pneumoniae 10 by time-kill analysis; procedure, shortened: as §2
Streptococcus pneumoniae [24] = experiment: Antimicrobial activity against Streptococcus pneumoniae isolate 3260 by agar dilution method
Streptococcus pneumoniae [25] = experiment: Antimicrobial activity against Streptococcus pneumoniae isolate 2686 by agar dilution method; procedure, shortened: as §1
Streptococcus pneumoniae [26] = experiment: Antimicrobial activity against Streptococcus pneumoniae isolate 2688 by agar dilution method; procedure, shortened: as §1
Streptococcus pneumoniae [27] = experiment: Antimicrobial activity against Streptococcus pneumoniae isolate 3791 by agar dilution method; procedure, shortened: as §1
Streptococcus pneumoniae [28] = experiment: Antimicrobial activity against Streptococcus pneumoniae 3 by time-kill analysis; procedure, shortened: as §2
Streptococcus pneumoniae [29] = experiment: Antimicrobial activity against Streptococcus pneumoniae isolate 4755 by agar dilution method; procedure, shortened: as §1
Streptococcus pneumoniae [30] = experiment: Antimicrobial activity against Streptococcus pneumoniae isolate 3587 by agar dilution method
Streptococcus pneumoniae [31] = experiment: Antimicrobial activity against Streptococcus pneumoniae isolate 3275 by agar dilution method; procedure, shortened: as §1
Streptococcus pneumoniae [32] = experiment: Antimicrobial activity against Streptococcus pneumoniae isolate 1564 by agar dilution method
Streptococcus pneumoniae [33] = experiment: Antimicrobial activity against Streptococcus pneumoniae isolate 2874 by agar dilution method; procedure, shortened: as §1
Streptococcus pneumoniae [34] = experiment: Antimicrobial activity against penicillin-intermediate Streptococcus pneumoniae by agar dilution method
Streptococcus pneumoniae [35] = experiment: Antimicrobial activity against Streptococcus pneumoniae isolate 2617 by agar dilution method; procedure, shortened: as §1
Streptococcus pneumoniae [36] = experiment: Antimicrobial activity against Streptococcus pneumoniae 12 by time-kill analysis; procedure, shortened: as §2
Streptococcus pneumoniae [37] = experiment: Antimicrobial activity against Streptococcus pneumoniae isolate 1394 by agar dilution method
Streptococcus pneumoniae [38] = experiment: Antimicrobial activity against penicillin-susceptible Streptococcus pneumoniae by agar dilution method
Streptococcus pneumoniae [39] = experiment: Antimicrobial activity against Streptococcus pneumoniae isolate 3346 by agar dilution method
Streptococcus pneumoniae [40] = experiment: Antimicrobial activity against Streptococcus pneumoniae 4 by time-kill analysis; procedure, shortened: as §2
Streptococcus pneumoniae [41] = experiment: Antimicrobial activity against Streptococcus pneumoniae isolate 3681 by agar dilution method; procedure, shortened: as §1
Streptococcus pneumoniae [42] = experiment: Antimicrobial activity against Streptococcus pneumoniae isolate 1146 by agar dilution method; procedure, shortened: as §1
Streptococcus pneumoniae [43] = experiment: Antimicrobial activity against Streptococcus pneumoniae 5 by time-kill analysis
Procedure, shortened: as §2, with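 “12 and” for “12,”, “if” for “=”, “reduction” for “drop”, “90% and 99%” for “90%/99%/99.9%”, “also scored.” for “scored per strain.”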

Streptococcus pneumoniae [44] = experiment: Antimicrobial activity against penicillin-resistant Streptococcus pneumoniae by agar dilution method; procedure, shortened: as §1
Streptococcus pneumoniae [45] = experiment: Antimicrobial activity against Streptococcus pneumoniae isolate 3374 by agar dilution method; procedure, shortened: as §1
Streptococcus pneumoniae [46] = experiment: Antimicrobial activity against Streptococcus pneumoniae isolate 3481 by agar dilution method; procedure, shortened: as §1
Streptococcus pneumoniae [47] = experiment: Antimicrobial activity against Streptococcus pneumoniae 11 by time-kill analysis; procedure, shortened: as §2

`C[C@@H](O)[C@H]1C(=O)N2C(C(=O)O)=C(SCCNC=N)C[C@H]12` [IMIPENEM ANHYDROUS] showed an MIC (Streptococcus pneumoniae [1]) of 0.25 µg/mL (≈ 0.835 µM), an MIC (Streptococcus pneumoniae [2]) of 0.125 µg/mL (≈ 0.418 µM) and an MIC (Streptococcus pneumoniae [3]) of 0.125 µg/mL (≈ 0.418 µM). For the same compound, the MIC (Streptococcus pneumoniae [4]) was 0.125 µg/mL (≈ 0.418 µM), the MIC (Streptococcus pneumoniae [5]) was 0.5 µg/mL (≈ 1.67 µM) and the MIC (Streptococcus pneumoniae [6]) was 0.5 µg/mL (≈ 1.67 µM). For the same compound, the MIC (Streptococcus pneumoniae [7]) was 0.25 µg/mL (≈ 0.835 µM), the MIC (Streptococcus pneumoniae [8]) was 0.25 µg/mL (≈ 0.835 µM) and the MIC (Streptococcus pneumoniae [9]) was 0.25 µg/mL (≈ 0.835 µM). It also gave an MIC (Streptococcus pneumoniae [10]) of 0.125 µg/mL (≈ 0.418 µM), an MIC (Streptococcus pneumoniae [11]) of 0.5 µg/mL (≈ 1.67 µM) and an MIC (Streptococcus pneumoniae [12]) of 0.004 µg/mL (≈ 0.0134 µM). For the same compound, the MIC (Streptococcus pneumoniae [13]) was 0.06 µg/mL (≈ 0.2 µM), the MIC (Streptococcus pneumoniae [14]) was 0.03 µg/mL (≈ 0.1 µM) and the MIC (Streptococcus pneumoniae [15]) was 0.5 µg/mL (≈ 1.67 µM). The MIC (Streptococcus pneumoniae [16]) was 0.25 µg/mL (≈ 0.835 µM), the MIC50 (Streptococcus pneumoniae [17]) was 0.5 µg/mL (≈ 1.67 µM) and the MIC90 (Streptococcus pneumoniae [17]) was 0.5 µg/mL (≈ 1.67 µM). It also gave an MIC (Streptococcus pneumoniae [18]) of 0.004 µg/mL (≈ 0.0134 µM), an MIC (Streptococcus pneumoniae [19]) of 0.03 µg/mL (≈ 0.1 µM) and an MIC (Streptococcus pneumoniae [20]) of 0.5 µg/mL (≈ 1.67 µM). It also gave an MIC (Streptococcus pneumoniae [21]) of 0.25 µg/mL (≈ 0.835 µM), an MIC (Streptococcus pneumoniae [22]) of 0.25 µg/mL (≈ 0.835 µM) and an MIC (Streptococcus pneumoniae [23]) of 0.03 µg/mL (≈ 0.1 µM). It also gave an MIC (Streptococcus pneumoniae [24]) of 0.25 µg/mL (≈ 0.835 µM), an MIC (Streptococcus pneumoniae [25]) of 0.25 µg/mL (≈ 0.835 µM) and an MIC (Streptococcus pneumoniae [26]) of 0.25 µg/mL (≈ 0.835 µM). It also gave an MIC (Streptococcus pneumoniae [27]) of 0.125 µg/mL (≈ 0.418 µM), an MIC (Streptococcus pneumoniae [28]) of 0.06 µg/mL (≈ 0.2 µM) and an MIC (Streptococcus pneumoniae [29]) of 0.125 µg/mL (≈ 0.418 µM). It also gave an MIC (Streptococcus pneumoniae [30]) of 0.125 µg/mL (≈ 0.418 µM), an MIC (Streptococcus pneumoniae [31]) of 0.03 µg/mL (≈ 0.1 µM) and an MIC (Streptococcus pneumoniae [32]) of 0.125 µg/mL (≈ 0.418 µM). The MIC (Streptococcus pneumoniae [33]) was 0.25 µg/mL (≈ 0.835 µM), the MIC50 (Streptococcus pneumoniae [34]) was 0.03 µg/mL (≈ 0.1 µM) and the MIC90 (Streptococcus pneumoniae [34]) was 0.125 µg/mL (≈ 0.418 µM). The MIC (Streptococcus pneumoniae [35]) was 0.125 µg/mL (≈ 0.418 µM), the MIC (Streptococcus pneumoniae [36]) was 0.25 µg/mL (≈ 0.835 µM) and the MIC (Streptococcus pneumoniae [37]) was 0.25 µg/mL (≈ 0.835 µM). It also gave an MIC50 (Streptococcus pneumoniae [38]) of 0.008 µg/mL (≈ 0.0267 µM), an MIC90 (Streptococcus pneumoniae [38]) of 0.008 µg/mL (≈ 0.0267 µM) and an MIC (Streptococcus pneumoniae [39]) of 0.25 µg/mL (≈ 0.835 µM). The MIC (Streptococcus pneumoniae [40]) was 0.25 µg/mL (≈ 0.835 µM), the MIC (Streptococcus pneumoniae [41]) was 0.125 µg/mL (≈ 0.418 µM) and the MIC (Streptococcus pneumoniae [42]) was 0.5 µg/mL (≈ 1.67 µM). It also gave an MIC (Streptococcus pneumoniae [43]) of 0.5 µg/mL (≈ 1.67 µM), an MIC50 (Streptococcus pneumoniae [44]) of 0.25 µg/mL (≈ 0.835 µM) and an MIC90 (Streptococcus pneumoniae [44]) of 0.25 µg/mL (≈ 0.835 µM). The MIC (Streptococcus pneumoniae [45]) was 0.125 µg/mL (≈ 0.418 µM), the MIC (Streptococcus pneumoniae [46]) was 0.125 µg/mL (≈ 0.418 µM) and the MIC (Streptococcus pneumoniae [47]) was 0.25 µg/mL (≈ 0.835 µM).
